Measured values published in the RNAGym collection of RNA variant scans (doi:10.1126/science.aae0568).
This sample holds only a part of the variants without activity.

B1: tRNA (parent)
chain: GUUCCGUUGGCGUAAUGGUAACGCGUCUCCCUCCUAAGGAGAAGACUGCGGGUUCGAGUCCCGUACGGAACG

Variants of: B1
Assay: yeast fitness relative to wild type (ratio to wild type); higher = fitter; tRNA-Arg(CCU), competitive growth, 37 C, YPD
How it was run: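 For this measurement, the tRNA-Arg(CCU) gene was varied by chemical synthesis at a 3% per-site mutation rate across 69 sites, and each variant was placed at the native genomic locus in Saccharomyces cerevisiae. The pooled strains went through a 24-hour competition in YPD at 37°C in six parallel replicates, with amplicons from start and end populations read by 100-nucleotide paired-end sequencing. Darwinian fitness relative to wild type followed from the change in each genotype's frequency. Genotypes needed ≥ 100 starting reads, and estimates < 0.5 were set to 0.5.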

Point of comparison: GUUCCGUUGGCGUAAUGGUAACGCGUCUCCCUCCUAAGGAGAAGACUGCAGGUUCAAGUCCCGUACGGCACG [G50A G56A A69C], yeast fitness 0.706. Against it:
- GUUCCAUUGGCGUAAUGGUAAGGCGUCUCCCUCCUAAGGAGAAGACUGCGGCUUCGACUCCCGUUCGGAACG [G6A C22G G52C G58C A65U] — lower, ≤ 0.5
- GUUCCGUUGACGUAAUGGUAACGCGAUUACCUCCUAAGGAGAAGACUGCGGGUUCGAGUCCCGUGCGCAACG [G10A U26A C27U C29A A65G G68C] — lower, 0.563
- GUUCCGUUGCCGUGAUGGUAACGCGUCCCCCUCCUAAGAAGAAGACUGCGGGUUCGAGUCCCGUUCGGAACG [G10C A14G U28C G39A A65U] — lower, ≤ 0.5
- GUUCAGUUGGCGUAAUGGUAACGCAUCUCCCUACUAAGGUGAAGACUGCGGGUUCGAGUCCCGUACGGUACG [C5A G25A C33A A40U A69U] — lower, ≤ 0.5
- GUUCCGUUGGCGUAAUGGUAAGGCGUCUCCCUCCUAAGGAGAAGACUGCGGGUUCGACUCCCGUACGGAACG [C22G G58C] — higher, 0.971
- GUUCCGUUGGCGUAGUGGUAACGCGUCUCCCUCCUACGGAGAAGACUGCGGGUUCCAGUCCCGUCCGGAACG [A15G A37C G56C A65C] — lower, ≤ 0.5
- GUUCCGUUGGCGUAAUGGUACCGCGUCUCCCUCCUAAGGAGAAGACUGCGGGUUCGAGUCCCGUACGGUACG [A21C A69U] — higher, 0.827
- GUUCCGUUGGCGUAAUGGUAACGCGUCUCCCUCCUAAGGAGAAGAUUGCGGGUUCGAGUCCGGUACGGAACG [C46U C62G] — higher, 0.969
- GUUCCGUUGGAGUAAUGGUAACGCGUCUCCCUCCUAAGGAAAAGACUGCGGGUUCGCGUCCCGUACGGAACG [C11A G41A A57C] — lower, ≤ 0.5
- GUUCAGUUGGCGUAAUGGUAACGUCUCUCGCUCCUAAGGAGAAGACUGCGGGUUCGAGUCCCGUACGGAACG [C5A C24U G25C C30G] — lower, ≤ 0.5
- GUUCCGUUGGCGUAAUGGUAACGCGUCUCCCUCGUAAGGAGAAGACUGCGGGUUAGAGUCCCGUAUGGAACG [C34G C55A C66U] — lower, ≤ 0.5
- GUUCCGUUGGCGUAGUGGUACCGCGUCUCCCUCCUAAGGAGAAGACUGUGGGUUCGAGUCCCGUACGGAACG [A15G A21C C49U] — lower, ≤ 0.5
- GUGCCGUUGGCGUAAUGGUAACGCGUCUCCCUCCUCAGGAGAAGCCUGCGGGUUCGAAUCCCGUACGCAUCG [U3G A36C A45C G58A G68C A70U] — lower, ≤ 0.5
- GUUCCGUUGACGUAAUGGUAACGCGUCUCCCUUCUAAGGAGAAGACUGCGGGUUCGAGCCCCGUACGGAACG [G10A C33U U59C] — lower, ≤ 0.5
- GUUCUGUUGGCGUAAUGGUAACGCGUCUCCCUGCUAAGGAGAAGACUGCGGGUUUGAGUCCCGUACGGAACG [C5U C33G C55U] — lower, ≤ 0.5
- GUUCCGUUGGCGUAAUGGUUACGCGUCUCUCUCCUAAGGAGAAGACUGCGGGUUCGAGUCCCGUACGGAACG [A20U C30U] — higher, 0.783
- GUUCCGUUGGCGUAAUGGUAAAGCGUCUCCCUCCGAAGGAGAAGACUGCGGGUUCGAGUCCCGUAGGGUACG [C22A U35G C66G A69U] — lower, ≤ 0.5
- GUUCCGUUAGAGUAAUGGUAACGCGUCUCCCUCCUAAGGAGAAGACUGCCGGUUAGAGUCCCGUACGGAACG [G9A C11A G50C C55A] — lower, ≤ 0.5
- GAUCCGUUGACGUAAUGGUAACGCGACUCCCUCCUAAGGAGAAGACUGCGGGUUCGAGUCCCGUAUGGAACG [U2A G10A U26A C66U] — lower, ≤ 0.5
- GUGCCGUUGGCGUAAUGGUAACGCGUCUCCCUCCUAAGGAGAAGACUGGGGGUUCGAGUCCCGUACGGAACG [U3G C49G] — higher, 0.809
- GUUCCGUUGGCGUGAUGGUAUCACGUCUCCCUCCUAUGGAGAAGACUGCGGGUUCGAGUCCCGUACGGAACG [A14G A21U G23A A37U] — lower, ≤ 0.5
- GUUCCGUUGGCGUAAUAGUAACGCGUCUCCCUCCUAAGGAGAAGACUGCGGGUUCGAGUCCCGUCCGGAACG [G17A A65C] — higher, 0.733
- GUUCCGUCGGCGUAAUAGUAACGCGUCUCCCUCCUAAGGACAAGACUGCGGGUUCGAGUCCCGUUCGGAACG [U8C G17A G41C A65U] — lower, ≤ 0.5
- GUGCAGUUGGCGUAAUGGUGACGCGUCUCCCUCCUAAGGAGAAGACUGCGGGUUCGAGUCCCGUACGGAUCG [U3G C5A A20G A70U] — lower, ≤ 0.5
- GUUACGUUGGCGUAAUGGUAACGCGUCUCCCUCCUAAGGAGAAGGCUGCGGGUUCGAGUCCCGUACGGAACG [C4A A45G] — higher, 0.808
- GUUCCGUUGGCGUAAUGGUAACGCGUCUCCCUCCUAAGGAGAAGACUGCGGGUUCGAGUAUCGUACGGAACG [C60A C61U] — lower, 0.599
- GUUCGGUUGGUGUAAUGGUAACGCGUCUCCCUCCUACGGAGAAGACUGUGGGUUCGAGUACCGUAGGGAACG [C5G C11U A37C C49U C60A C66G] — lower, 0.685
- GUUCAGUUGGCGUAAUGGUACCGCGUCUCCCUCCUAAGGAGAUGAGUGCGGGUUCGAGUCCCGUACGGAACG [C5A A21C A43U C46G] — lower, 0.541
- GUUCCGUUGGCGUAAUGGUAACGCGUCUCCGUGCUAAGGAGAAGACUGCGGGUUCGAGUCCCGUACGGAUCG [C31G C33G A70U] — lower, ≤ 0.5
- GUUCCGUUGGCGUAAUGGUAACGCGUCUCCCUCCUAAGGAGAAAACUGCGGGUUCGAUUCCCGUACGGCACG [G44A G58U A69C] — lower, ≤ 0.5
- GUUCCGUUGGCGUAAUGGUAACGCGUCUCUCUCCUAAGGACAAGACUGCGGGUUCGAGUCCCGUACGGAUCG [C30U G41C A70U] — lower, 0.567
- GUUCCGUUGGCGUAAUCGUAACGCGCCUCCCUCCUAAGGAGAAGACUGCGGGUUCGAGUCCCGUACGGAACG [G17C U26C] — lower, 0.698
- GUUCUGUUGGCAUAUUGGUAACGCGUCUCCCUCCUAAGGAGAAGACUGCGGGUUCGAGUCCCAUACGGAUCG [C5U G12A A15U G63A A70U] — lower, ≤ 0.5
- GUUCCGUUGGCGUAAUGGUAAGGCGUCUCCCUCCUAAGGAGAAGACUGCGGGUUCGGGUCCCGUACGGAACG [C22G A57G] — lower, 0.676
- GUUCCGUUGGCGUAAUGGUAACGCGUCUCCCUCCUAAGGAGAAGGCUGCGGGUUCAAGACCCGUACGGAACG [A45G G56A U59A] — lower, ≤ 0.5
- GCUCAGUUGGCGUAAUGGUAACGCGUCUCGCUCCUAAGGAGAAGACUGCGGGUUCGAGUCCCGUACGGAACG [U2C C5A C30G] — lower, ≤ 0.5
- GUUCCGUUGGCGUACUGGUAACGCGUCUCCCUGCUAACGAGAAGACUGCGGGUUCGAGUCCAGUACGGAACG [A15C C33G G38C C62A] — lower, 0.551
